Data published in ChEMBL document CHEMBL4706538, “Novel pleuromutilin derivatives with substituted 6-methylpyrimidine: Design, synthesis and antibacterial evaluation” (2020).
In brackets after ≈: the same amount, converted by molar mass. Activity calls are given as the source filed them. The calls are words filed in the database; no cut-off is given here.

Assays:
Streptococcus agalactiae = assay: Antibacterial activity against Streptococcus agalactiae measured after 18 to 24 hrs by microtiter dilution method; assay type: functional; conditions: time 18-24 hrs
Method in brief: (§1)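 Compounds were taken up in 25% DMSO at 64 μg/mL and serially diluted two-fold in water (11 dilutions). Log-phase bacteria grown in MHB were diluted to 10^5-10^6 CFU/mL and mixed 1:1 with the dilutions. Plates were incubated at 37 °C for 18-24 h. MIC was the lowest concentration giving no growth by OD492, averaged over three independent experiments.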

Staphylococcus aureus [1] = assay: Bacteriostatic activity against Staphylococcus aureus BNCC 337371 assessed as reduction in bacterial load incubated for 2 to 24 hrs prior to 10 fold dilution followed by replating on MH agar plate and measured after 24 hrs by time-kill assay; assay type: functional, organism-based; conditions: time 2-24 hrs
Method in brief: (§2)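 MRSA-337371 was grown in Mueller-Hinton broth at 37 °C for 6 h with shaking, then diluted to about 6×10^5 CFU/mL. It was exposed to 0.5, 1, 2 and 4× MIC. Samples taken at 0, 2, 4, 6, 8, 12 and 24 h were serially diluted 10-fold in 0.9% saline and plated on MH agar at 37 °C for 24 h. Colonies were counted as log10 CFU/mL, in triplicate.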

[2] = tested on: Staphylococcus epidermidis; assay: Antibacterial activity against Staphylococcus epidermidis ATCC 51625 measured after 18 to 24 hrs by microtiter dilution method; assay type: functional; conditions: time 18-24 hrs; method in brief: as §1
Staphylococcus aureus [3] = assay: Antibacterial activity against Staphylococcus aureus BNCC 337371 infected in Kunming mouse assessed as reduction in bacterial load in liver at 20 to 40 mg/kg, ip measured after 2 days by colony counting method; assay type: functional, organism-based; conditions: dose 20-40 mg/kg, time 2.0 day
Method in brief: (§3)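 Kunming mice (SPF, 6-8 weeks) were made neutropenic with ip cyclophosphamide, 150 mg/kg for four days and 100 mg/kg one day before infection. They were infected ip with 0.5 mL of MRSA-337371 at 10^8 CFU/mL. About 1 h later, compound was given ip in 0.5 mL vehicle (DMSO:Tween-80:water 0.5:0.5:9). After 2 d of treatment, lung, kidney and liver were weighed, homogenized in saline, diluted 10-fold, plated on MH agar at 37 °C for 24 h in triplicate, and expressed as CFU/g.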

Enterococcus faecalis = assay: Antibacterial activity against Enterococcus faecalis measured after 18 to 24 hrs by microtiter dilution method; assay type: functional; conditions: time 18-24 hrs; method in brief: as §1
Staphylococcus aureus [4] = assay: Antibacterial activity against Staphylococcus aureus BNCC 337371 infected in Kunming mouse assessed as reduction in infiltration of neutrophils cells at 20 to 40 mg/kg, ip measured after 2 days by H and E staining based light microscopic analysis; assay type: functional, organism-based; conditions: dose 20-40 mg/kg, time 2.0 day
Method in brief: (§4)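 In neutropenic Kunming mice infected ip with MRSA-337371 and treated ip, lungs were taken after 2 d of treatment. They were fixed in 10% buffered formalin, embedded in paraffin, cut into 4 μm sections, stained with H&E and examined by light microscopy against normal and untreated infected groups.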

Staphylococcus aureus [5] = assay: Antibacterial activity against Staphylococcus aureus BNCC 337371 infected in Kunming mouse assessed as bacterial load in lung at 20 to 40 mg/kg, ip measured after 2 days by colony counting method (reference value: 4.8 log10CFU/ml); assay type: functional; conditions: dose 20-40 mg/kg; time 2 day; method in brief: as §3
Staphylococcus aureus [6] = assay: Antibacterial activity against Staphylococcus aureus BNCC 337371 infected in Kunming mouse assessed as reduction in local congestion in lung at 20 to 40 mg/kg, ip measured after 2 days by H and E staining based light microscopic analysis; assay type: functional, organism-based; conditions: dose 20-40 mg/kg, time 2.0 day; method in brief: as §4
Pasteurella multocida = assay: Antibacterial activity against Pasteurella multocida CVCC 1659 measured after 18 to 24 hrs by microtiter dilution method; assay type: functional; conditions: time 18-24 hrs; method in brief: as §1
Staphylococcus aureus [7] = assay: Antibacterial activity against Staphylococcus aureus BNCC 337371 measured after 18 to 24 hrs by microtiter dilution method; assay type: functional; conditions: time 18-24 hrs; method in brief: as §1
Staphylococcus aureus [8] = assay: Antibacterial activity against Staphylococcus aureus BNCC 337371 infected in ip dosed Kunming mouse assessed as increase in mouse survival measured after 7 days; assay type: functional; conditions: for ED50: BNCC 337371, ip, 168 h, time 7 day; for Activity: time 7.0 day
Method in brief: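 Neutropenic 6-8 week Kunming mice (cyclophosphamide 150 mg/kg ip for four days, then 100 mg/kg one day before inoculation) were infected ip with 0.5 mL MRSA-337371 at 10^8 CFU/mL. About 1 h later they were dosed ip at 5, 8, 15, 25 or 40 mg/kg in DMSO:Tween-80:water 0.5:0.5:9 (10 per group). Mice were observed twice daily, survival was read at day 7, and ED50 was calculated by the Bliss method.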

Staphylococcus aureus [9] = assay: Bacteriostatic activity against Staphylococcus aureus BNCC 337371 assessed as reduction in bacterial load at 2 to 4 times MIC incubated for 8 hrs prior to 10 fold dilution followed by replating on MH agar plate and measured after 24 hrs by time-kill assay relative to control; assay type: functional; conditions: time 32 hrs; method in brief: as §2
Escherichia coli = assay: Antibacterial activity against Escherichia coli CICC 10389 measured after 18 to 24 hrs by microtiter dilution method; assay type: functional; conditions: time 18-24 hrs; method in brief: as §1
[10] = tested on: Streptococcus dysgalactiae; assay: Antibacterial activity against Streptococcus dysgalactiae measured after 18 to 24 hrs by microtiter dilution method; assay type: functional; conditions: time 18-24 hrs; method in brief: as §1
Staphylococcus aureus [11] = assay: Antibacterial activity against Staphylococcus aureus ATCC 25923 measured after 18 to 24 hrs by microtiter dilution method; assay type: functional; conditions: time 18-24 hrs; method in brief: as §1
Staphylococcus aureus [12] = assay: Antibacterial activity against Staphylococcus aureus BNCC 337371 infected in Kunming mouse assessed as reduction in bacterial load in lung at 20 to 40 mg/kg, ip measured after 2 days by colony counting method; assay type: functional, organism-based; conditions: dose 20-40 mg/kg, time 2.0 day; method in brief: as §3
Staphylococcus aureus [13] = assay: Antibacterial activity against Staphylococcus aureus BNCC 337371 infected in Kunming mouse assessed as reduction in lung tissue damage at 20 to 40 mg/kg, ip measured after 2 days by H and E staining based light microscopic analysis; assay type: functional, organism-based; conditions: dose 20-40 mg/kg, time 2.0 day; method in brief: as §4
Staphylococcus aureus [14] = assay: Antibacterial activity against Staphylococcus aureus BNCC 337371 infected in Kunming mouse assessed as thickening of alveolar septum and wall at 20 mg/kg, ip measured after 2 days by H and E staining based light microscopic analysis; assay type: functional, organism-based; conditions: time 2.0 day; method in brief: as §4
Staphylococcus aureus [15] = assay: Antibacterial activity against Staphylococcus aureus BNCC 337371 infected in Kunming mouse assessed as reduction in bacterial load in kidney at 20 to 40 mg/kg, ip measured after 2 days by colony counting method; assay type: functional, organism-based; conditions: dose 20-40 mg/kg, time 2.0 day; method in brief: as §3
Staphylococcus aureus [16] = assay: Antibacterial activity against Staphylococcus aureus BNCC 337371 infected in Kunming mouse assessed as reduction in inflammatory cell infiltration in pulmonary interstitium at 40 mg/kg, ip measured after 2 days by H and E staining based light microscopic analysis; assay type: functional, organism-based; conditions: time 2.0 day; method in brief: as §4

Row | SMILES | MIC (Streptococcus agalactiae) | Activity (Staphylococcus aureus [1]) | MIC [2] | Activity (Staphylococcus aureus [3]) | MIC (Enterococcus faecalis) | MIC (Pasteurella multocida) | MIC (Staphylococcus aureus [7]) | ED50 (Staphylococcus aureus [8]) | Activity (Staphylococcus aureus [8]) | fold change (FC) (Staphylococcus aureus [9]) | MIC (Escherichia coli) | MIC [10] | MIC (Staphylococcus aureus [11]) | other results
1 | C=C[C@]1(C)C[C@@H](OC(=O)CSCCN(CC)CC)[C@]2(C)[C@H](C)CC[C@]3(CCC(=O)[C@H]32)[C@@H](C)[C@@H]1O [TIAMULIN] | 0.2 µM (≈ 0.0988 µg/mL) | Dose-dependent effect | 0.82 µM (≈ 0.405 µg/mL) | inactive | 52.5 µM (≈ 25.9 µg/mL) | 3.28 µM (≈ 1.62 µg/mL) | 0.82 µM (≈ 0.405 µg/mL) | 25.9 mg/kg | Dose-dependent effect | 1 | 52.5 µM (≈ 25.9 µg/mL) | 0.2 µM (≈ 0.0988 µg/mL) | 0.82 µM (≈ 0.405 µg/mL) | Activity (Staphylococcus aureus [4]): Active; Activity (Staphylococcus aureus [5]): 1.1 log10CFU/ml; Activity (Staphylococcus aureus [6]): Active
2 | C=C[C@]1(C)C[C@@H](OC(=O)CSc2nc(C)cc(N3CCCC3)n2)[C@@]2(C)[C@H](C)CC[C@]3(CCC(=O)[C@H]32)[C@@H](C)[C@@H]1O | 0.06 µM (≈ 0.0333 µg/mL) | Dose-dependent effect | 0.11 µM (≈ 0.0611 µg/mL) | inactive | 14.4 µM (≈ 8.01 µg/mL) | 14.4 µM (≈ 8.01 µg/mL) | 0.06 µM (≈ 0.0333 µg/mL) | 18 mg/kg | Dose-dependent effect | >=2 | > 57.6 µM | 0.06 µM (≈ 0.0333 µg/mL) | 0.06 µM (≈ 0.0333 µg/mL) | Activity (Staphylococcus aureus [12]): Active; Activity (Staphylococcus aureus [13]): Active; Activity (Staphylococcus aureus [14]): Active; Activity (Staphylococcus aureus [15]): Active; Activity (Staphylococcus aureus [16]): Active
